Experimental findings from PMC9054602 (RSC Advances, 2020) are described below.

Test [1] has as its system PRRSV CH-1a strain. Description: Antiviral activity by IFA, PRRSV CH-1a in MARC-145 cells. Format: cell-based. Particulars: Porcine reproductive and respiratory syndrome virus, MARC145. A digest of the protocol: (§1)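 MARC-145 monolayers infected at 0.05 MOI for 2 h at 37 °C. Inoculum removed and fresh medium with serial compound concentrations added. Cells then fixed in 4% paraformaldehyde, permeabilized with Triton X-100, blocked with BSA and stained for N protein (mAb 4A5, 1:400, 4 °C overnight), with Alexa 568 secondary and DAPI. Red and blue ODs digitized; protection % derived against DMSO wells. EC50 by nonlinear regression; three independent experiments.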

Test [2] concerns PRRSV GD-XH strain. The experiment in a line: Antiviral activity by indirect immunofluorescence assay. The class given is cell-based, porcine reproductive and respiratory syndrome virus. To be noted: MARC-145 cells; for EC50: Porcine reproductive and respiratory syndrome virus, MARC145, PRRSV GD-XH (0.05 MOI), IFA at 48 hpi; for Selectivity index (SI): ratio of CC50 to EC50, PRRSV GD-XH.

In test [3] the test system is PRRSV VR2332 strain. Description: Antiviral activity by IFA, PRRSV VR2332 in MARC-145 cells. Particulars: Porcine reproductive and respiratory syndrome virus, MARC145. The class given is cell-based. A digest of the protocol:
as §1

In test [4] the test system is PRRSV NADC30-like strain. The experiment in a line: Antiviral activity by IFA, PRRSV NADC30-like in MARC-145 cells. The class given is cell-based. To be noted: Porcine reproductive and respiratory syndrome virus, MARC145. The gist of the method:
as §1

A value given as a limit tells only on which side of the number the result lay.

On to `C[C@H]1[C@H](C)CC[C@]2(C(=O)O)CC[C@]3(C)C(=CC[C@@H]4[C@@]5(C)CC[C@H](O)C(C)(C)[C@@H]5CC[C@]43C)[C@H]12` [UA, Ursolic acid], for which the EC50 (commonly the concentration at which the effect is half-maximal) is 11.3 ± 0.78 µM in test [1], 8.03 ± 0.93 µM in test [2], 5.66 ± 0.52 µM in test [3] and 5.03 ± 0.35 µM in test [4]. Moreover, in test [2], the “Selectivity index (SI)” value worked out at 8.1.
`NC(=O)c1ncn([C@@H]2O[C@H](CO)[C@@H](O)[C@H]2O)n1` [Ribavirin]: the EC50 in test [1] is 31.5 ± 2.8 µM; in test [2], 23.7 ± 3.1 µM; in test [3], 22.3 ± 3.1 µM; in test [4], 16.8 ± 2.1 µM. Besides, in test [2], the “Selectivity index (SI)” value is on record as above 27.
